KCNK3 inh = human KCNK3 channel inhibition, primary screen; CHO-KCNK3 thallium flux, FluxOR fluorescence; hits give low values; 340,000 tested, 0.84% active; O14649; B-score at 10 µM;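 active = B-score under library mean minus 4 SD, starting fluorescence ratio at most library mean plus 5 SD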;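 also: more negative B-score means stronger inhibition of thallium flux through KCNK3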
KCNQ1 act = potentiates or activates the human KCNQ1 potassium channel; 310,000 tested, 0.35% active; CHO-K1 KCNQ1, thallium flux FluxOR fluorescence; hits give high values; B-score at 10 µM; P51787;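 active = fluorescence ratio B-score, a plate-corrected score, at least three library SD, with initial intensity B-score within 5 SD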
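Schedule – 37 °C overnight plating, 90-min dark dye load, 20-min compound pretreatment · System – stable KCNQ1 CHO-K1 line · Probe or stimulus – thallium- and potassium-containing depolarizing buffer · Measured by – kinetic FluxOR fluorescence, 10 s baseline plus 110 s post-stimulus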
KCNQ1 block = blocks the human KCNQ1 potassium channel. CHO-K1 KCNQ1, FluxOR thallium flux fluorescence; hits give high values. B-score at 10 µM. 310,000 tested, 1.3% active. AID 2642;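 active = compounds whose thallium flux B-score, printed positive for inhibition, exceeds three library SD while starting fluorescence stays within three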;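 also: channel opened by potassium depolarization with thallium stimulus after 20 min compound exposure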
hERG protect = hERG (human) protection from proarrhythmic block; CHO-hERG, FluxOR thallium flux, dofetilide IC70 present; 310,000 tested, 0.51% active; AID 1511; activation (rescue from dofetilide block), less the hit threshold, % at 10 µM;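 active = activation above the mean of controls blocked by dofetilide plus 5 SD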;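 also: thallium influx through hERG after potassium depolarization seen as dye fluorescence rise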
KCC2 mod = KCC2 (human) Cl- transport modulation | 190,000 tested, 2.2% active | B-score of Tl+ flux slope (higher = more flux/activation; lower = inhibition) at 10 µM | AID 1456 | KCC2 cells, thallium flux FluoZin-2 fluorescence | Q9H2X9;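 active = thallium flux slope and its plate-corrected score both differing from the plate sample mean at a set confidence after two filtering rounds, in either direction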;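 also: slope of fluorescence scaled to starting intensity during 10 to 20 s after thallium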
KCNK9 block = inhibitors of human KCNK9 two-pore domain potassium channel; Q9NPC2; HEK293 KCNK9, FluxOR thallium flux fluorescence; hits give low values; B-score at 10 µM; 310,000 tested, 1.2% active;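 active = ratio B-score over 3 SD below the library mean, with starting fluorescence within 5 SD of its mean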;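 also: negative B-score means less thallium flux so channel inhibition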
KCC2 secondary = KCC2 (human) modulation, secondary assay. shares compounds with KCC2 mod. HEK293-KCC2, thallium flux, FluoZin2 fluorescence; hits give high values. normalised thallium flux (F/F0 slope) at 10 µM. 3,700 tested, 15% active. AID 1713;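 active = thallium flux slope above the same plate's solvent-only control mean plus 3 SD; inconclusive = the two replicate wells disagree; inactive = no significant difference from solvent-only control wells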
KCC2 bumet counter = thallium flux despite bumetanide block in KCC2 cells, secondary assay 3 | shares compounds with KCC2 mod | HEK293-KCC2 + bumetanide/ouabain, thallium flux FluoZin2; hits give high values | normalized thallium flux at 10 µM | 3,700 tested, 49% active | AID 1714;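 active = thallium entry rate above the same plate's blocked-transporter control wells by more than 3 SD; inconclusive = the two repeat wells disagree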;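 also: raw slope of fluorescence over initial fluorescence between 10 and 20 s after thallium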
KCC2 secondary2 = KCC2 (human) modulation, second secondary assay; normalized thallium flux at 10 µM; shares compounds with KCC2 mod; 3,700 tested, 23% active; HEK293-KCC2, thallium flux FluoZin2 fluorescence; actives lie on both sides; F/F0 rise rate, 10–20 s post-thallium;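 active = thallium flux slope more than 3 SD above or below the plate's solvent-only control mean, mostly below; inconclusive = the two repeat wells disagreed; inactive = no significant shift from solvent-only controls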;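 also: raw slope with 0.1% DMSO as baseline and bumetanide as block control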
HEK counter1 = acts in parental HEK cells, KCC2 counter-screen; shares compounds with KCC2 mod; HEK293 parental cells, thallium flux FluoZin2, ouabain; baseline-ratio fluorescence slope, 10–20 s after thallium; thallium flux rate (normalised fluorescence) at 10 µM; 3,700 tested, 46% active;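 active = thallium flux rate significantly above the same plate's solvent-only control wells, beyond their mean plus 3 SD; inconclusive = the two replicate wells gave conflicting results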
KCC2 retest ouab = KCC2 (human) modulation, ouabain retest; shares compounds with KCC2 mod; HEK293-KCC2, thallium flux FluoZin2 fluorescence; bidirectional: low = inhibitor, high = activator; raw Tl+ flux slope (below DMSO = inhibition, above = activation) at 10 µM; 3,700 tested, 48% active; AID 1717;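 active = thallium flux slope beyond 3 SD from same-plate DMSO control mean in most replicates, usually higher, sometimes lower; inconclusive = repeat tests gave conflicting results; inactive = no significant difference from controls in most replicates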;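 also: slope of initial-normalized fluorescence between seconds 10 and 20 after thallium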
HEK293 Tl flux2 = acts in parental HEK cells, second KCC2 counter-screen; HEK293 parental, thallium flux FluoZin-2 fluorescence slope; thallium flux slope at 10 µM; shares compounds with KCC2 mod; 3,700 tested, 33% active;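 active = thallium flux slope above the same plate's solvent-control mean plus 3 SD in both duplicate wells; inconclusive = duplicate wells that disagreed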;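 also: run without ouabain in cells lacking the KCC2 cotransporter; slope of fluorescence scaled to its starting value between 10 and 20 s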
Starred values were filed as active, the others as inactive; i = inactive; u = inconclusive; x = no result shown. Most compounds without a hit are left out; they make up all but 4.1% or so of the library.

SMILES	KCNK3 inh	KCNQ1 act	KCNQ1 block	hERG protect	KCC2 mod	KCNK9 block	KCC2 secondary	KCC2 bumet counter	KCC2 secondary2	HEK counter1	KCC2 retest ouab	HEK293 Tl flux2
Cc1nc(C(=O)NNC(=O)c2ccc(Cl)cc2)cs1	i	i	i	-10.9	9.89*	i	u	0.0254*	0.0349	0.0123*	0.0285	u
Cc1cc(C)nc(N2CCCC(C(=O)NC(C)CCc3ccco3)C2)n1 (configuration not stated)	i	i	i	-12.7	x	i	0.00748	0.00502	0.0329	0.00656	0.0184	0.0102
Cn1c(C(=O)N2CCOCC2)cc2c(=O)n3ccccc3nc21	i	i	i	-9.1	x	i	x	x	x	x	x	x
O=c1c2ccc(Cl)cc2nc(-c2ccc([N+](=O)[O-])cc2)n1O	i	35*	i	6.7*	56.8*	i	0.0118*	0.092*	0.0594*	0.065*	0.0788*	0.0423*
Cc1cc(=S)c2cccc(C)c2[nH]1	x	i	i	-4.0	x	i	x	x	x	x	x	x
O=C(NCc1ccc(Cl)cc1)c1n[nH]c([N+](=O)[O-])c1Cl	i	i	6*	-10.7	-3.79*	i	0.00735	0.00566*	u	u	0.0157	0.0101
CC(C)c1ccccc1OCC(=O)Nc1ccc2[nH]ncc2c1	i	i	i	-6.1	x	i	x	x	x	x	x	x
COCC(C)n1c(C)cc(C(=O)CSc2ccc(NC(C)=O)cc2)c1C (configuration not stated)	i	i	i	-2.7	-5.84*	i	0.00816	0.00564	0.0346	0.00787	0.0198	0.0123
O=C(NC(=S)Nc1ccc(N2CCOCC2)c(Cl)c1)c1cccs1	i	i	i	0.6	x	i	0.0248*	0.0582*	u	0.0166*	0.0277*	0.0168*
CC(C)(C)NC(=O)CN(Cc1cccs1)C(=O)CN1C(=O)C(=O)c2ccccc21	i	i	i	-8.8	1.29	i	x	x	x	x	x	x
CC(NC(=O)COc1ccc(S(=O)(=O)N2CCCC2)cc1)c1ccccc1 (configuration not stated)	i	i	i	-1.9	x	i	x	x	x	x	x	x
Cc1ccccc1Nc1nc(N)nc(COC(=O)CCS(=O)(=O)c2ccccc2)n1	i	i	i	-20.6	1.16	i	x	x	x	x	x	x
COc1cccc(C(=O)C(C#N)=C(SC)SC)c1	i	i	i	-6.8	-2.89	i	x	x	x	x	x	x
O=C(CSc1nc2ccccc2c(=O)n1-c1ccc(SC(F)F)cc1)Nc1ccc(N2CCOCC2)cc1	i	i	i	-3.9	4.48*	i	0.00958	0.0145*	0.0304	0.00999*	0.0237	0.0111*
O=S(=O)(NCc1csc(-c2ccccc2)n1)c1ccc(Cl)s1	i	i	i	-13.1	-5.72*	i	0.00509	0.0141*	0.0221*	0.00685	0.0163*	u
CCCCC(=O)NC(=S)NNC(=O)c1ccc(Cl)cc1Cl	i	i	i	-1.3	33.2*	i	0.00988*	0.0692*	0.0398*	0.0476*	0.0568*	0.0285*
CCN(Cc1ccccc1)C(=O)COc1ccccc1	i	i	i	-10.8	x	i	x	x	x	x	x	x
CCN1CCN(C(=O)C2CCN(C(=O)c3cc4sccc4n3CC)CC2)CC1	i	i	i	-4.7	0.508	i	x	x	x	x	x	x
O=c1oc2ccccc2c(Nc2ccc(F)cc2)c1[N+](=O)[O-]	i	i	i	-10.2	-3.36*	i	0.00583	0.00463	0.0295	0.00635*	0.0174	u
Cc1cc(C)cc(OCC(=O)NNC(=O)c2cc3ccccc3o2)c1	i	8*	i	-0.2	30.8*	i	0.019*	0.102*	0.0326	0.0337*	0.0587*	0.0152*
O=c1cc(-c2ccccc2)[nH]n1-c1nc2ccccc2s1	i	i	i	-6.2	14.1*	i	0.0082	0.0367*	u	0.025*	0.0402*	0.0166*
Cc1cc(C)c2c(=O)n(CC(=O)N3CCC(Cc4ccccc4)CC3)sc2n1	x	i	i	-4.4	-1.47	i	x	x	x	x	x	x
CCOCC(=O)OCC(=O)Nc1cc(OC)c([N+](=O)[O-])cc1C	i	i	i	4.9*	-0.053	i	x	x	x	x	x	x
C[C@H](CO)N1C[C@H](C)[C@@H](CN(C)S(=O)(=O)c2cccs2)Oc2ccc(NC(=O)Cn3cnnn3)cc2C1=O	i	x	x	x	x	x	x	x	x	x	x	x
CCn1c(SCC(=O)N/N=C/C(C)=C/c2ccco2)nnc1-c1ccccc1	i	i	i	-16.3	-0.798	i	x	x	x	x	x	x
SMILES	KCNK3 inh	KCNQ1 act	KCNQ1 block	hERG protect	KCC2 mod	KCNK9 block	KCC2 secondary	KCC2 bumet counter	KCC2 secondary2	HEK counter1	KCC2 retest ouab	HEK293 Tl flux2
COC(=O)[C@]1(Cc2ccccc2)N[C@H](CN(C)C(C)=O)[C@@H]2C(=O)N(Cc3ccccc3)C(=O)[C@@H]21	i	x	x	x	x	x	x	x	x	x	x	x
CC(C)(C)OC(=O)N1CCC(C(=O)Nc2cccc(C(=O)NC3CC3)c2)CC1	i	x	x	x	x	x	x	x	x	x	x	x
COc1ccc(-c2nn(-c3ccccc3)cc2C(=O)N2CCN(S(=O)(=O)c3cccc(F)c3)CC2)cc1	i	i	i	-12.8	x	i	x	x	x	x	x	x
Cn1c(CSCc2ccccc2)nnc1SCC(=O)Nc1nccs1	i	i	i	-4.5	6.22*	i	0.00577	0.00396	0.0284	0.00671	0.0168	0.00933
Cc1ccccc1N1CCN(C2CCCN(C(=O)c3snnc3C)C2)CC1 (configuration not stated)	i	i	i	-9.1	x	i	x	x	x	x	x	x
CCCCCC(=O)Nc1cc(S(=O)(=O)N2CCOCC2)ccc1N1CCCCC1	i	i	i	-17.7	x	i	x	x	x	x	x	x
CC(CCc1ccccc1)NC(=O)COc1cc(F)ccc1[N+](=O)[O-] (configuration not stated)	i	24*	i	-11.0	-2.69	i	x	x	x	x	x	x
